Test [1] has as its target Mitogen-activated protein kinase 10 (Homo sapiens) (UniProt P53779). The test can be described thus: Inhibition of JNK3 at 1 uM. Put shortly: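 Single-point profiling in a panel of 108 kinases. Each selected inhibitor was tested at two concentrations, 0.1 and 1.0 micromolar. Values are reported as inhibition at each concentration.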
The target in test [2] is Mast/stem cell growth factor receptor Kit (Homo sapiens) (UniProt P10721). Put plainly: Inhibition of c-Kit at 0.1 uM; values are per cent of control.
Test [3] addresses T1, Dual specificity mitogen-activated protein kinase kinase 6 (Homo sapiens) (UniProt P52564).
T1 sequence (whole entry): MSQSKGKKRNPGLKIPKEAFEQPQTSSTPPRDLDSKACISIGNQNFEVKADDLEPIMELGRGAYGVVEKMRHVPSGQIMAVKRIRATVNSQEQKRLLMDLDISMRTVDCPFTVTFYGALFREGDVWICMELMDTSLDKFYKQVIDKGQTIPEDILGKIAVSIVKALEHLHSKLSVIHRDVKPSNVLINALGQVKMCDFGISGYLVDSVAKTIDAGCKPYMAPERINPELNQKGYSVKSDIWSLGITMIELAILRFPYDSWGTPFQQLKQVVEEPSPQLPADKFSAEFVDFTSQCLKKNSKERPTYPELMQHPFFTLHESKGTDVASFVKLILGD
Put plainly: Inhibition of MKK6 at 0.1 uM; values are per cent of control.

The target in test [4] is Fibroblast growth factor receptor 1 (Homo sapiens) (UniProt P11362). Put plainly: Inhibition of FGFR1 at 1 uM; values are per cent of control.
Test [5] deals with Tyrosine-protein kinase SYK (Homo sapiens) (UniProt P43405). Put plainly: Inhibition of Syk at 1 uM.
The target in test [6] is T2, Tyrosine-protein kinase JAK3 (Homo sapiens) (UniProt P52333).
T2 sequence (whole entry): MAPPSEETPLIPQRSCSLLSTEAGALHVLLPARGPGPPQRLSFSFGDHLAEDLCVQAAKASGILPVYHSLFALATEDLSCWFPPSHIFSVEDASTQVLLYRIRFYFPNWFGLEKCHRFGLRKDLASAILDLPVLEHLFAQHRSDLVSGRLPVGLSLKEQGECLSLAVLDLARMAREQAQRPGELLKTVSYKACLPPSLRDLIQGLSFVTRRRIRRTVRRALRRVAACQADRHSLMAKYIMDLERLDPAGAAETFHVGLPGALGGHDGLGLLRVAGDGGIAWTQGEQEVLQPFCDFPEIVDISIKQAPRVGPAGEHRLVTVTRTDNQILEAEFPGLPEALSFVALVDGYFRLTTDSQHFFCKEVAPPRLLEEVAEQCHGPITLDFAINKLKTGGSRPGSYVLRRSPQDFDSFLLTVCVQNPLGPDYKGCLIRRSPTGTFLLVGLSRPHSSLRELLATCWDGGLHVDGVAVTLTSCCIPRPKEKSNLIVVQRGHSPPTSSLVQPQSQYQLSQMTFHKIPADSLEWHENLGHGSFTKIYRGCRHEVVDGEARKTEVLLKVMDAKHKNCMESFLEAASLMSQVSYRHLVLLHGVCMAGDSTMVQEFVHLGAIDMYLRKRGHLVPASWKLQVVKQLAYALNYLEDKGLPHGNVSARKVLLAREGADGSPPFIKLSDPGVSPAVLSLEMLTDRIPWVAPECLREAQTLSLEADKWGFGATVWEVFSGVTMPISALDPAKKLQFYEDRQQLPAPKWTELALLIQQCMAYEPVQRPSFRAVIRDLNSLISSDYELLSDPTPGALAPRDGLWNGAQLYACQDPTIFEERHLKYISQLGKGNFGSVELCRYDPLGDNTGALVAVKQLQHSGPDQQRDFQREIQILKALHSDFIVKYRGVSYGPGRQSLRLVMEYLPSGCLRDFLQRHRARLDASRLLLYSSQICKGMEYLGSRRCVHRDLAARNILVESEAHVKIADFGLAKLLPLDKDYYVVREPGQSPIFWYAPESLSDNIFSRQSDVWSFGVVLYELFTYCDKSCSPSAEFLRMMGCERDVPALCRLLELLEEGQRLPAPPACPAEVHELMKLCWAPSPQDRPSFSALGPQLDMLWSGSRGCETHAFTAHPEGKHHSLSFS
Put plainly: Inhibition of JAK3 at 1 uM. In short, it runs like this:
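Each selected inhibitor was tested at two concentrations, 0.1 and 1.0 micromolar. Values are reported as inhibition at each concentration.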

Test [7] concerns the target Ephrin type-A receptor 2 (Homo sapiens) (UniProt P29317). The test can be described thus: Inhibition of EphA2 at 1 uM; values are per cent of control.
Test [8] concerns the target Tyrosine-protein kinase ABL1 (Homo sapiens) (UniProt P00519). The test can be described thus: Inhibition of Abl at 1 uM; values are per cent of control.
Test [9] addresses Glycogen synthase kinase-3 beta (Homo sapiens) (UniProt P49841). Put plainly: Inhibition of GSK3-beta at 1 uM; values are per cent of control.
Test [10] concerns the target T3, Aurora kinase A (Homo sapiens) (UniProt O14965).
T3 sequence (whole entry): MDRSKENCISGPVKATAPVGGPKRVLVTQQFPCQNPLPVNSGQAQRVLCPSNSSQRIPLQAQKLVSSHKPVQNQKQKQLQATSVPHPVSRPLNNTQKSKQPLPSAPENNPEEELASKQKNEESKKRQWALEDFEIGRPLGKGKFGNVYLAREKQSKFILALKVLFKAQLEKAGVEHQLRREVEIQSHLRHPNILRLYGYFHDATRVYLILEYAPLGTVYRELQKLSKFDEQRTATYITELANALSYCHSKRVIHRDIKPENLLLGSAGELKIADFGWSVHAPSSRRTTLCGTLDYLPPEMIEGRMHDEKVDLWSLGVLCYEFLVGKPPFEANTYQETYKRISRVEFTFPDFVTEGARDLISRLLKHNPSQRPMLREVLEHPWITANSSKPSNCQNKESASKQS
Put plainly: Inhibition of aurora-A at 0.1 uM; values are per cent of control.

Test [11] deals with Glycogen synthase kinase-3 beta (Homo sapiens) (UniProt P49841). The test can be described thus: Inhibition of GSK3-beta at 0.1 uM; values are per cent of control.
Test [12] has as its target Platelet-derived growth factor receptor beta (Homo sapiens) (UniProt P09619). The test can be described thus: Inhibition of PDGFRbeta at 1 uM. Put shortly:
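Single-point screen within a 108-kinase selectivity panel. Each kinase was tested with inhibitor at 0.1 and 1.0 micromolar, and activity was recorded as percent inhibition.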

In general, inhibition refers to the drop in the measured response relative to a control, in per cent.

Chain of Glycogen synthase kinase-3 beta (Homo sapiens) (P49841 whole entry, looked up): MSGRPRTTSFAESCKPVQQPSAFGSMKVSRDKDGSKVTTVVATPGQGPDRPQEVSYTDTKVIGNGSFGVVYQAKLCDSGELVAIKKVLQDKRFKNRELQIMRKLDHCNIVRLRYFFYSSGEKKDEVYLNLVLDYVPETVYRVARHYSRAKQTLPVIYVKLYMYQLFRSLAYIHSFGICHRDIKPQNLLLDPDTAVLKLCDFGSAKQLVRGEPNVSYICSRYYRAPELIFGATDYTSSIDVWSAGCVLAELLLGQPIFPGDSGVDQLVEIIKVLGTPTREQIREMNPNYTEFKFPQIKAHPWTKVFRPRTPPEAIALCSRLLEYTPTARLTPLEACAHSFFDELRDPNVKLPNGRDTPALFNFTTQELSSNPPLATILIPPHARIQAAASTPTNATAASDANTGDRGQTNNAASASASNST
Chain of Platelet-derived growth factor receptor beta (Homo sapiens) (P09619 whole entry): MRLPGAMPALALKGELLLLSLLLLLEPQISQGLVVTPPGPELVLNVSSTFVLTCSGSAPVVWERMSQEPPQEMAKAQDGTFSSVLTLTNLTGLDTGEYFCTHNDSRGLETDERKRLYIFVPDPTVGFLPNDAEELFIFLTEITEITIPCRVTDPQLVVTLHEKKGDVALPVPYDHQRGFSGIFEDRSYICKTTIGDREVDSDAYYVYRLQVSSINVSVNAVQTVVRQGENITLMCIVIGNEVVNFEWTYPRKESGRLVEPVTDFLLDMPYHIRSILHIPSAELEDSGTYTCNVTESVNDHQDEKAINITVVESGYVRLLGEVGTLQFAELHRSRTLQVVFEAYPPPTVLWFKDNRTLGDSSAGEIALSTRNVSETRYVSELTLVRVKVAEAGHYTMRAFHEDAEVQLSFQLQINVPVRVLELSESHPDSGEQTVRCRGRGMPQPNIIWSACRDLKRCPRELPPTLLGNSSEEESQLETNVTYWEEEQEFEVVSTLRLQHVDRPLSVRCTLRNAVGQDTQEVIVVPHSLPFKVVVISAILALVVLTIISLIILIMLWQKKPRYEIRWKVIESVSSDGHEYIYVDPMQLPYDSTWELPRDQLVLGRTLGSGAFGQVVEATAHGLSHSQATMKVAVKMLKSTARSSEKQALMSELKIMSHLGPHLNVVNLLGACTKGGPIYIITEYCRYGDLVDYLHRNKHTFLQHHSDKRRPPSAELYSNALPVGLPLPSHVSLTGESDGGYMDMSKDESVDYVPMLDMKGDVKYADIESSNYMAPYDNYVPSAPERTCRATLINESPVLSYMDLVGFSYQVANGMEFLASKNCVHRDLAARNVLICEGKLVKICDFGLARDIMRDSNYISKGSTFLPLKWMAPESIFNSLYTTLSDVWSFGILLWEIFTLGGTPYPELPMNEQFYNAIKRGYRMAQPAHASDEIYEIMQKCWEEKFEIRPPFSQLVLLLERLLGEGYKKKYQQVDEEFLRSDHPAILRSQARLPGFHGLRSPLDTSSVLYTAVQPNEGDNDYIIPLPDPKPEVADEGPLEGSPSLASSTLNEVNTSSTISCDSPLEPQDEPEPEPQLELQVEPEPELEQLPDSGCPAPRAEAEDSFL
Chain of Mast/stem cell growth factor receptor Kit (Homo sapiens) (P10721 whole entry): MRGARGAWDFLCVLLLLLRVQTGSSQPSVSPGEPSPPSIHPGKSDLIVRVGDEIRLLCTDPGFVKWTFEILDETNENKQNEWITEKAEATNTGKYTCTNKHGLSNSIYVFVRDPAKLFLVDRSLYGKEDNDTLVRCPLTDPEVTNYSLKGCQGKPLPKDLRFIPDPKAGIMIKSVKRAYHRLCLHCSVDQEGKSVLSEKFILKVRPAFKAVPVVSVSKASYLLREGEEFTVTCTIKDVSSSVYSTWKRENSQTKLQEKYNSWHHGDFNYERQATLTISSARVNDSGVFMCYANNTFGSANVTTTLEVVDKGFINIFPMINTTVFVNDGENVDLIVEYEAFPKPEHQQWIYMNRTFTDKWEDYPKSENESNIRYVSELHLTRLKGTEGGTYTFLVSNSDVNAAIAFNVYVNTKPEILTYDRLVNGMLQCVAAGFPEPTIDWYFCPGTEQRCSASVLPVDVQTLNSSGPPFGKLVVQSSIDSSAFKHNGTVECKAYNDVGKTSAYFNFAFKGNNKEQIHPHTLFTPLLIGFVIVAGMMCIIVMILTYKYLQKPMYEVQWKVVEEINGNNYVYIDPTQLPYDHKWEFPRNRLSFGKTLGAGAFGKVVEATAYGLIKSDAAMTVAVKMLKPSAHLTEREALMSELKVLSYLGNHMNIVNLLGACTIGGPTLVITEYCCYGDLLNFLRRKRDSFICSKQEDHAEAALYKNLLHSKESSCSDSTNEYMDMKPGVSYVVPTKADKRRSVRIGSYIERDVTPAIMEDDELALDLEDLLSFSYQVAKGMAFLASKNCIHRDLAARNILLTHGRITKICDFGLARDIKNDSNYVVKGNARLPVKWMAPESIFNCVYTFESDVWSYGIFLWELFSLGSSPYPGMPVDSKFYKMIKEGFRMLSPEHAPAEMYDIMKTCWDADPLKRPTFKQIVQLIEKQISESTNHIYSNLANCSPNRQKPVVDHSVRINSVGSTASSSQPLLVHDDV
Chain of Tyrosine-protein kinase ABL1 (Homo sapiens) (P00519 whole entry): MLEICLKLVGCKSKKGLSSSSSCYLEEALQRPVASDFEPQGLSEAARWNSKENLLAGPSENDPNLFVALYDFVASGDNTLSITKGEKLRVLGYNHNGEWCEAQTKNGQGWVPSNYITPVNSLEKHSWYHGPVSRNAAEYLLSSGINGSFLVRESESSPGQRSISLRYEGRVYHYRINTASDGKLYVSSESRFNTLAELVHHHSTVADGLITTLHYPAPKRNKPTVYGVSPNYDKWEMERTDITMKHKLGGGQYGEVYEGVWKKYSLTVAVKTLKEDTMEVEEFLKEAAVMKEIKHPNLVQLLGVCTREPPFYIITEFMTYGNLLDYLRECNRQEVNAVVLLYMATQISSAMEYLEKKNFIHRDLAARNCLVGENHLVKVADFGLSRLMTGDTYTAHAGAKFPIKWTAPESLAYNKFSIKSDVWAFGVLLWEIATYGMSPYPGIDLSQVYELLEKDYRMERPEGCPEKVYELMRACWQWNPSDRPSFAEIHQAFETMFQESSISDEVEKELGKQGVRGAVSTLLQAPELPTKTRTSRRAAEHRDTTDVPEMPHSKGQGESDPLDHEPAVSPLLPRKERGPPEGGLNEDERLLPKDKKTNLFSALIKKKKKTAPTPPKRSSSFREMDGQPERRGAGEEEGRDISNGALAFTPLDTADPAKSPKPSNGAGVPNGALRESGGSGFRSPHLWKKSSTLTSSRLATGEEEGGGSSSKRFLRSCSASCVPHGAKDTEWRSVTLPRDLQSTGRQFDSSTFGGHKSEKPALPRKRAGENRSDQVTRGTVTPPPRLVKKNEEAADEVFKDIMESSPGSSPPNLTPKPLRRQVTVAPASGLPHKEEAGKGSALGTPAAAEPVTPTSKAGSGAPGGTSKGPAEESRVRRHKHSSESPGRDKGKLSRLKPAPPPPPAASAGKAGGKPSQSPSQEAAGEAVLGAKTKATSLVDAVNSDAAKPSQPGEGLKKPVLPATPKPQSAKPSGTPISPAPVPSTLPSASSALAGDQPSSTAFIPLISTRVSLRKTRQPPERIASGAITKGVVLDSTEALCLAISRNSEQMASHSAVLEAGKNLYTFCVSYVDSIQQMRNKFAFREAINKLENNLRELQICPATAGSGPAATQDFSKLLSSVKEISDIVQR
Chain of Ephrin type-A receptor 2 (Homo sapiens) (P29317 whole entry): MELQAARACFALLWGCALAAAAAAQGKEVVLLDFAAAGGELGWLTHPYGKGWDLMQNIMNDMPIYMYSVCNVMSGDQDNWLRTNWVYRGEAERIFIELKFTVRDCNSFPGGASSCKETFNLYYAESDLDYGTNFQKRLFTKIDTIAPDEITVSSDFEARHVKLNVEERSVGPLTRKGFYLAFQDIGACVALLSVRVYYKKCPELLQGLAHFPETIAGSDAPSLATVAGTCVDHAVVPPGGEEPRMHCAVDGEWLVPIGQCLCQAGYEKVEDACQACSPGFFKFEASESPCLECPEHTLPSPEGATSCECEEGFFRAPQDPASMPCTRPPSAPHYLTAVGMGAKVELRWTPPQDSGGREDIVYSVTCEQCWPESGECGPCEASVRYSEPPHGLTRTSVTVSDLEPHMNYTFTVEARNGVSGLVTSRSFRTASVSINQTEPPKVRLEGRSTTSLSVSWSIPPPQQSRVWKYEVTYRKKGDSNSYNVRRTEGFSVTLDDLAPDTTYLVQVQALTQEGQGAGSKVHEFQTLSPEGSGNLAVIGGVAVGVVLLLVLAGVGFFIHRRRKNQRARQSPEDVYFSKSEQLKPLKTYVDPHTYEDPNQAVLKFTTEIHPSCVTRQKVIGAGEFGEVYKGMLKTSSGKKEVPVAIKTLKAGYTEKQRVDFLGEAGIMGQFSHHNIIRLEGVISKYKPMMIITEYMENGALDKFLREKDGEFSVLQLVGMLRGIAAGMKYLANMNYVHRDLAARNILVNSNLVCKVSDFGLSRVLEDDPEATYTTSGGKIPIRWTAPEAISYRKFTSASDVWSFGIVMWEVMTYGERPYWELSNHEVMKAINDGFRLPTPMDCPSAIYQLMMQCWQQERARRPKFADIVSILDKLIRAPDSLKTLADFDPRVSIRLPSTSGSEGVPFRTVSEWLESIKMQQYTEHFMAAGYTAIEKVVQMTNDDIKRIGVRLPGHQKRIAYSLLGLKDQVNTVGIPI
Chain of Mitogen-activated protein kinase 10 (Homo sapiens) (P53779 whole entry): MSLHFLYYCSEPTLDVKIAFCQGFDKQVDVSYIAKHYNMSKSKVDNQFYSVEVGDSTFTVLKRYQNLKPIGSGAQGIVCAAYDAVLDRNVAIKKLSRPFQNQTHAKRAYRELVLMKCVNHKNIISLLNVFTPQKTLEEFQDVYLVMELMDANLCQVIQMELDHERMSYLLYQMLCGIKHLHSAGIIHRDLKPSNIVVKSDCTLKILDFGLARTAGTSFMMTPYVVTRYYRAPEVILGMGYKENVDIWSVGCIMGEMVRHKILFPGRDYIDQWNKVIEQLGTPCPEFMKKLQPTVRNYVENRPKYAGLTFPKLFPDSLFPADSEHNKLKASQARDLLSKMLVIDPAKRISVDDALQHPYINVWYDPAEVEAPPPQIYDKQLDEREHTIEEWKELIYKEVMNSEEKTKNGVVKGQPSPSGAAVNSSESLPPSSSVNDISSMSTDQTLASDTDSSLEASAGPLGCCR

For the compound `Cc1ccc2cc(-c3n[nH]c4ccc(NC5CCNC5)cc34)[nH]c2c1` (centres undefined), the inhibition in test [1] stood at 36%; in test [5] it was 0%; in test [6], 8%; in test [12], 34%. Besides, the residual activity in test [2] turned out to be 92%; in test [3] it was 57%; in [4] it was 0%; in test [7], 13%; in test [8] it was 0%; in [9] it was 69%. For the same compound, the residual activity in test [10] worked out at 5%; in test [11], 97%.

`Cc1ccc2cc(-c3n[nH]c4ccc(NC5CCN(Cc6ccccc6)CC5)cc34)[nH]c2c1`: the inhibition in test [1] is 91%; in [5], -2%; in test [6] it was 5%; in test [12] it was 42%. In addition, the residual activity was 143% in test [2]; 90% in test [3]; -2% in test [4]; 7% in [7]; 0% in test [8]; 95% in [9]. Moreover, the residual activity in test [10] was 34%; in test [11], 97%.

These data come from ChEMBL document CHEMBL1681705, “Optimisation of ITK inhibitors through successive iterative design cycles” (Bioorg Med Chem Lett, 2011).
